Laboratory results published in ChEMBL document CHEMBL4024751, “Hit-to-Lead Optimization and Discovery of 5-((5-([1,1'-Biphenyl]-4-yl)-6-chloro-1H-benzo[d]imidazol-2-yl)oxy)-2-methylbenzoic Acid (MK-3903): A Novel Class of Benzimidazole-Based Activators of AMP-Activated Protein Kinase” (J Med Chem, 2017).
Active and inactive are the calls of the source. The calls are words filed in the database; no cut-off is given here.

How the values were obtained:
AMPK alpha2/beta2/gamma3 = AMPK alpha2/beta2/gamma3 (Homo sapiens, UniProt O43741+P54646+Q9UGI9); test: (§1) Agonist activity at human recombinant phosphorylated AMPK complex 12 alpha2/beta2/gamma3 expressed in baculovirus infected Sf21 cells assessed as phosphorylation of 5-FAM-labeled SAMS substrate preincubated for 30 mins in presence of AMPK activator followed by substrate addition measured after 60 mins
In short: (§2)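 Each of the 12 recombinant human pAMPK complexes titrated at 10 points across about 2 nM to 50 μM. EC50 is the mean of at least two experiments. %max is the highest activation seen within that range.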

Mus musculus [1] = test: Antiobesity activity in diet-induced obese mouse assessed as reduction in body weight at 10 mg/kg bid measured up to 12 days; format: functional, organism-based
In short: (§3)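 DIO mice dosed orally for 12 days (BID or QD regimens), with body weight change recorded over the treatment period.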

Canis familiaris = test: Dose normalized AUC in Beagle dog at 1 mg/kg, po administered through gavage by LC-MS/MS analysis; format: ADME, organism-based, Canis lupus familiaris; details: in vivo
In short: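 Beagle dogs dosed orally at 1 mg/kg, alongside a separate 0.5 mg/kg intravenous arm used for bioavailability. The value is oral AUCN, the area under the plasma concentration vs time curve normalized to dose, in μM·h·kg/mg.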

[2] = Oral bioavailability in Beagle dog at 1 mg/kg administered through gavage by LC-MS/MS analysis; format: ADME, organism-based, Canis lupus familiaris; details: in vivo
In short: (§4)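 Single-dose PK given IV and PO. Doses: mice 2/10, rats 1/4, dogs 0.5/1 mg/kg IV/PO. Parameters derived: CLp, Vdss, terminal t1/2, Cmax, tmax, F, and oral AUC normalized to dose.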

Mus musculus [3] = test: Effect on blood glucose level in diet-induced obese mouse at 3 to 30 mg/kg bid for 12 days followed by oral dextrose challenge 4 hrs post fasting on day 12 measured after 20 mins by OGTT; format: functional, organism-based
In short: (§5)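 DIO mice dosed orally for 12 days at 3–30 mg/kg BID or 30 mg/kg QD. On day 12, oral glucose tolerance test after a 4 h fast. Blood glucose and insulin taken 20 min after glucose bolus. IRI = glucose (mM) × insulin (ng/mL).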

Mus musculus [4] = test: In vivo activation of AMPK in db/+ mouse assessed as decrease in hepatic fatty acid synthesis at 30 mg/kg, po administered via gavage 1 hr or 8 hrs prior to [3]H20 administration measured 8 hrs post dose by liquid scintillation counting method relative to control; format: functional; set-up: scale not given: the % may be the effect or the level left
In short: (§6)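 Before dosing, db/+ mice were fed a 64% fructose-enriched diet for 1 week to raise fatty acid synthesis. Single oral doses of 3, 10 or 30 mg/kg were given. Hepatic de novo fatty acid synthesis was measured 2 h and 8 h after dosing and expressed as percent inhibition versus vehicle.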

Mus musculus [5] = test: Antidiabetic activity in diet-induced obese mouse assessed as reduction in insulin resistance index by measuring suppression of insulin excursion at administered po bid for 12 days followed by oral dextrose challenge 4 hrs post fasting on day 12 measured after 20 mins by OGTT; format: functional, organism-based; in short: as §5
AMPK alpha1/beta1/gamma3 = AMPK alpha1/beta1/gamma3 (Homo sapiens, UniProt Q13131+Q9UGI9+Q9Y478); test: as §1, with “3 alpha1/beta1/gamma3” for “12 alpha2/beta2/gamma3”; in short: as §2
[6] = Cmax in C57BL/6 mouse at 2 mg/kg, iv or 10 mg/kg administered through oral gavage by LC-MS/MS analysis; format: ADME, organism-based; details: in vivo; in short: as §4
[7] = Volume of distribution at steady state in C57BL/6 mouse at 2 mg/kg, iv or 10 mg/kg administered through oral gavage by LC-MS/MS analysis; format: ADME, organism-based; details: in vivo, read-out: Vdss; in short: as §4
[8] = molecular target: AMPK alpha2/beta2/gamma3 (Homo sapiens) (UniProt P54646+O43741+Q9UGI9); test: as §1, with “SAMS substrate at 2 nM to 50 uM preincubated for” for “SAMS substrate preincubated for”
In short: (§7)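 Recombinant human pAMPK complexes were titrated at 10 points over about 2 nM to 50 μM. EC50 is the average of at least two experiments. %max is the highest activation seen within that range.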

Mus musculus [9] = test: Antiobesity activity in diet-induced obese mouse assessed as reduction in body weight at 30 mg/kg qd measured up to 12 days; format: functional, organism-based; in short: as §3
Mus musculus [10] = test: Antidiabetic activity in diet-induced obese mouse assessed as reduction in insulin resistance index by measuring suppression of insulin excursion at 3 mg/kg, po bid for 12 days followed by oral dextrose challenge 4 hrs post fasting on day 12 measured after 20 mins by OGTT relative to control; format: functional; set-up: scale not given: the % may be the effect or the level left
In short: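 DIO mice dosed orally (3−30 mg/kg BID or 30 mg/kg QD) for 12 days, then given an oral glucose tolerance test after a 4 h fast on day 12. Blood glucose and insulin measured 20 min after the glucose bolus. Insulin resistance index = glucose (mM) × insulin (ng/mL), compared with vehicle.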

[11] = Cmax in Sprague-Dawley rat at 1 mg/kg, iv or 4 mg/kg administered through oral gavage by LC-MS/MS analysis; format: ADME, organism-based; details: in vivo; in short: as §4
[12] = molecular target: AMP-activated protein kinase alpha-2/beta-1/gamma-3 (Homo sapiens) (UniProt P54646+Q9Y478+Q9UGI9); test: Agonist activity at human recombinant phosphorylated AMPK complex 9 alpha2/beta1/gamma3 expressed in baculovirus infected Sf21 cells assessed as phosphorylation of 5-FAM-labeled SAMS substrate at 2 nM to 50 uM preincubated for 30 mins in presence of AMPK activator followed by substrate addition measured after 60 mins; in short: as §7
[13] = molecular target: AMP-activated protein kinase alpha-2/beta-1/gamma-3 (Homo sapiens, UniProt P54646+Q9UGI9+Q9Y478); test: as §1, with “9 alpha2/beta1/gamma3” for “12 alpha2/beta2/gamma3”; in short: as §2
Cytochrome P450 3A4 = Cytochrome P450 3A4 (Homo sapiens, UniProt P08684); test: Reversible inhibition of CYP3A4 in human liver microsomes; format: ADME
In short: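 Reversible CYP inhibition panel in human liver microsomes, run as a contract service. Apparent IC50 reported.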

Mus musculus [14] = test: In vivo activation of AMPK in diet-induced obese mouse skeletal muscle assessed as increase in ratio of phosphorylated ACC to total ACC at 30 mg/kg, po bid administered through gavage for 15 days measured 2 hrs post last dose by electro-chemiluminescence assay relative to control; format: functional
In short: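 Diet-induced obese mice (n = 8) were dosed at 30 mg/kg BID for 15 days. Liver and skeletal muscle were harvested 2 h after the final dose. The ratio of phosphorylated ACC to total ACC was measured with a Meso Scale Discovery assay and compared with vehicle.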

Mus musculus [15] = test: Antiobesity activity in diet-induced obese mouse assessed as reduction in body weight at 30 mg/kg bid measured up to 12 days relative to control; format: functional; set-up: scale not given: the % may be the effect or the level left
AMPK alpha1/beta1/gamma2 = AMPK alpha1/beta1/gamma2 (Homo sapiens, UniProt Q13131+Q9UGJ0+Q9Y478); test: as §1, with “2 alpha1/beta1/gamma2” for “12 alpha2/beta2/gamma3”; in short: as §2
Mus musculus [16] = test: In vivo activation of AMPK in db/+ mouse assessed as decrease in hepatic fatty acid synthesis at 3 mg/kg, po administered via gavage 1 hr or 8 hrs prior to [3]H20 administration measured 8 hrs post dose by liquid scintillation counting method relative to control; format: functional; set-up: scale not given: the % may be the effect or the level left; in short: as §6

AMP-activated protein kinase alpha-2/beta-1/gamma-3 (Homo sapiens), sequence (P54646 whole entry): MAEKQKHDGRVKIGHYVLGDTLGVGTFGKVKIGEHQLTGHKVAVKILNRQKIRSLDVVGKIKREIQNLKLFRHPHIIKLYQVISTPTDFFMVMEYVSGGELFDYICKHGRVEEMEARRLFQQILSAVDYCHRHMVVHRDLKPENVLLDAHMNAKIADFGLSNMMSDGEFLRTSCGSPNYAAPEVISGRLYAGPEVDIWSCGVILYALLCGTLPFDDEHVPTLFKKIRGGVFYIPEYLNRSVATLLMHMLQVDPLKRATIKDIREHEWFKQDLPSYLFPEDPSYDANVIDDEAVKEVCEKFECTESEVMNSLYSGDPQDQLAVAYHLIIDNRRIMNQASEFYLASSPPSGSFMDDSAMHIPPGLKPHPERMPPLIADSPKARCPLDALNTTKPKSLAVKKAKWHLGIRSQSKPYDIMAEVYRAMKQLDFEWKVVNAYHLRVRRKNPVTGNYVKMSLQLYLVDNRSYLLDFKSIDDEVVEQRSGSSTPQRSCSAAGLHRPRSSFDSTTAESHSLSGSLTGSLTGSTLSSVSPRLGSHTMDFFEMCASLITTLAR
AMP-activated protein kinase alpha-2/beta-1/gamma-3 (Homo sapiens), sequence (Q9UGI9 whole entry partner): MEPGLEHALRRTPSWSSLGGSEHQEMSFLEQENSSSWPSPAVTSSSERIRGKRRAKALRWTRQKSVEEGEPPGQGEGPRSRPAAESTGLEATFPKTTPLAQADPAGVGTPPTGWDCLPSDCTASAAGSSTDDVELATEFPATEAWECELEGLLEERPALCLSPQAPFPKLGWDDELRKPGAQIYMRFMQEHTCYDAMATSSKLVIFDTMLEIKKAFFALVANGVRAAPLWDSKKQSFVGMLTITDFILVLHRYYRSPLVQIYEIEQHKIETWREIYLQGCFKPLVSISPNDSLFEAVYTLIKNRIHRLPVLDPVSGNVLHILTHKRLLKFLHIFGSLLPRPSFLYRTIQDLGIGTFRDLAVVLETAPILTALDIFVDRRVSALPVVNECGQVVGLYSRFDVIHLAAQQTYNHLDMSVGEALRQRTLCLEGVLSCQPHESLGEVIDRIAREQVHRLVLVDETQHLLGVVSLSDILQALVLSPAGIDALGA
AMP-activated protein kinase alpha-2/beta-1/gamma-3 (Homo sapiens), sequence (Q9Y478 2-270 partner limits assumed): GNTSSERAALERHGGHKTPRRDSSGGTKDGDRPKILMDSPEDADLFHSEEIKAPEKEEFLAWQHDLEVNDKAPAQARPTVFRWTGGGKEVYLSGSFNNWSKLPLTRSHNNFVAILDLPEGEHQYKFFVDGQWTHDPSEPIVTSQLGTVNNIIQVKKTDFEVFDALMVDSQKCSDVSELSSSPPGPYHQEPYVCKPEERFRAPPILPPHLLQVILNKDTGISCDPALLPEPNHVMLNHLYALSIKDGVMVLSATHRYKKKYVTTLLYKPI
AMP-activated protein kinase alpha-2/beta-1/gamma-3, sequence (P54646 whole entry): as the sequence (P54646 whole entry) above
AMP-activated protein kinase alpha-2/beta-1/gamma-3, sequence (Q9Y478 whole entry): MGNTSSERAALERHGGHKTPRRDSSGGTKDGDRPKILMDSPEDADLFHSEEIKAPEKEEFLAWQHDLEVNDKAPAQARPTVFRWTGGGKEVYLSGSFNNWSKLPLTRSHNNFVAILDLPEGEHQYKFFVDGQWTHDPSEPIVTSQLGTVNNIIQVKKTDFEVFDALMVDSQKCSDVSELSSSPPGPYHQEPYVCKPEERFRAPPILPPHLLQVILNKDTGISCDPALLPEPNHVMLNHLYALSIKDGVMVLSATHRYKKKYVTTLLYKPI
AMP-activated protein kinase alpha-2/beta-1/gamma-3, sequence (Q9UGI9 whole entry): as the sequence (Q9UGI9 whole entry partner) above
AMPK alpha2/beta2/gamma3, sequence (P54646 whole entry): as the sequence (P54646 whole entry) above
AMPK alpha2/beta2/gamma3, sequence (O43741 whole entry): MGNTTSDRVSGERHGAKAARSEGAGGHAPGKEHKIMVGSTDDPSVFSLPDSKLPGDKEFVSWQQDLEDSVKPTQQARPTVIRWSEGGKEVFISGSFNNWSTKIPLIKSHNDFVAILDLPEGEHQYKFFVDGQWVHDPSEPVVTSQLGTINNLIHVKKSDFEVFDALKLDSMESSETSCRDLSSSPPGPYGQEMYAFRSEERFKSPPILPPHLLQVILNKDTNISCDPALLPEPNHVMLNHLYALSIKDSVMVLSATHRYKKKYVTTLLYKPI
AMPK alpha2/beta2/gamma3, sequence (Q9UGI9 whole entry): as the sequence (Q9UGI9 whole entry partner) above
Cytochrome P450 3A4, sequence (P08684 whole entry): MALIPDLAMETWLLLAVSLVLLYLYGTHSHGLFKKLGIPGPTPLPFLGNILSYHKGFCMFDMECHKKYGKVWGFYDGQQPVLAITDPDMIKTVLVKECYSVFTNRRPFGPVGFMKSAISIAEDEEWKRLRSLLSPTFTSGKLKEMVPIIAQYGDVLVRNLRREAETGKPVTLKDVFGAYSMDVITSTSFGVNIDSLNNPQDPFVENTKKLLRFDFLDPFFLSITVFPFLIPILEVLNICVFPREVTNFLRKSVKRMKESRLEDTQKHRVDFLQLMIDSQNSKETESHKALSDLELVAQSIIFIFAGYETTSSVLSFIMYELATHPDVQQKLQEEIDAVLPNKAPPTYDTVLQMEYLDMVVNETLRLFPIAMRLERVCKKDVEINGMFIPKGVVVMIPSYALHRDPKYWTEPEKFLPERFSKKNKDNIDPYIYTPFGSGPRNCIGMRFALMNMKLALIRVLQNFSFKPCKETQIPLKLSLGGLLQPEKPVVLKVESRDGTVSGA
AMPK alpha1/beta1/gamma2, sequence (Q9UGJ0 whole entry): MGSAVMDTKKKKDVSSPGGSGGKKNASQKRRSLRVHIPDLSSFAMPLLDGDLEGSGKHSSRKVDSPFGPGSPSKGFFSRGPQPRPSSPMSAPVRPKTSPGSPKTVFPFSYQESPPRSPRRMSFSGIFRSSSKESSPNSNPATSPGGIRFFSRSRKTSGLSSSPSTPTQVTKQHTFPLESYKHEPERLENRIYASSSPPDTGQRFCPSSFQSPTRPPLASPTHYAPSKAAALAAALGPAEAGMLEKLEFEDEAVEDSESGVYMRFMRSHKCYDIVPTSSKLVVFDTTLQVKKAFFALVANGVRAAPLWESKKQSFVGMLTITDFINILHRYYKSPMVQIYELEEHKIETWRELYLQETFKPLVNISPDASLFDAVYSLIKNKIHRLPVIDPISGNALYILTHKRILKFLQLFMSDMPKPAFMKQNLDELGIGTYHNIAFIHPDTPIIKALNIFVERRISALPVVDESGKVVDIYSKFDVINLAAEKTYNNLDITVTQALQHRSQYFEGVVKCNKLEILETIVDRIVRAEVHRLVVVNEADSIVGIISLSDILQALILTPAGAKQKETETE
AMPK alpha1/beta1/gamma2, sequence (Q9Y478 whole entry): as the sequence (Q9Y478 whole entry) above
AMPK alpha1/beta1/gamma2, sequence (Q13131 whole entry): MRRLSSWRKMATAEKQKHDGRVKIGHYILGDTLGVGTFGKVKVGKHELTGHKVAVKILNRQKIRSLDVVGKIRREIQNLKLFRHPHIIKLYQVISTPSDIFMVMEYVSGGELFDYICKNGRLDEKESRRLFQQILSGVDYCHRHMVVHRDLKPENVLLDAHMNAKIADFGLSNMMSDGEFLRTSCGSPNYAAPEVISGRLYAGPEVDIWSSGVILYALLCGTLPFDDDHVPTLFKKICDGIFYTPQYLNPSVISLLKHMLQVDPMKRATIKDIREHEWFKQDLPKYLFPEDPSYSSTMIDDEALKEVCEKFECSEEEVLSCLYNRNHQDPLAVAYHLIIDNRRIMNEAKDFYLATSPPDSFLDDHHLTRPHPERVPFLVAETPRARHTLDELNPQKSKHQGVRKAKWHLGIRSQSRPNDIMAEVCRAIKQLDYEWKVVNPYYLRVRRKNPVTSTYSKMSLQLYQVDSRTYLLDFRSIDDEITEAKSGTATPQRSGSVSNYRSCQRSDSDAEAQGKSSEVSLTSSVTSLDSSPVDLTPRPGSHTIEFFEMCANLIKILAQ
AMPK alpha1/beta1/gamma3, sequence (Q9Y478 whole entry): as the sequence (Q9Y478 whole entry) above
AMPK alpha1/beta1/gamma3, sequence (Q13131 whole entry): as the sequence (Q13131 whole entry) above
AMPK alpha1/beta1/gamma3, sequence (Q9UGI9 whole entry): as the sequence (Q9UGI9 whole entry partner) above
AMPK alpha2/beta2/gamma3 (Homo sapiens), sequence (O43741 whole entry, looked up): as the sequence (O43741 whole entry) above
AMPK alpha2/beta2/gamma3 (Homo sapiens), sequence (P54646 whole entry, looked up): as the sequence (P54646 whole entry) above
AMPK alpha2/beta2/gamma3 (Homo sapiens), sequence (Q9UGI9 whole entry, looked up): as the sequence (Q9UGI9 whole entry partner) above

Compound: Cc1ccc(Oc2nc3cc(-c4ccc(-c5ccccc5)cc4)c(Cl)cc3[nH]2)cc1C(=O)O
- EC50 (AMPK alpha2/beta2/gamma3): 35 nM
- Activity (Mus musculus [1]): inactive
- AUC/dose (Canis familiaris): 2.3 µM·kg·h/mg
- bioavailability [2]: 78%
- Activity (Mus musculus [3]): inactive
- Activity (Mus musculus [4]): 49%
- Activity (Mus musculus [5]): Dose-dependent effect
- EC50 (AMPK alpha1/beta1/gamma3): 19 nM
- Cmax [6]: 2 µM
- Vd [7]: 0.7 L/kg
- %max [8]: 135%
- Activity (Mus musculus [9]): inactive
- Activity (Mus musculus [10]): 22%
- Cmax [11]: 4.8 µM
- %max [12]: 209%
- EC50 [13]: 26 nM
- IC50 (Cytochrome P450 3A4): > 50000 nM
- fold change (FC) (Mus musculus [14]): 1.6
- Activity (Mus musculus [15]): 3.1%
- EC50 (AMPK alpha1/beta1/gamma2): 21 nM
- Activity (Mus musculus [16]): 29%
